The source made the active and inactive calls. The rule behind the calls is not given here.
Key:
[1] = tested on: Brevibacillus brevis; experiment: Antibacterial activity against Bacillus brevis ATTC 9999 at 10 mg/ml after 24 to 72 hrs by agar diffusion method; format: functional, organism-based
In short: (§1)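 Bacterial plates: nutrient broth (8 g/l) with 1.5% agar, seeded at 45 °C with spores or vegetative cells to 10^6 cfu/ml. Compounds were dissolved in methanol at 10 mg/ml and applied to 6 mm paper discs, which were dried and laid on the plates. Inhibition zone diameter (mm) and type (complete or incomplete) were scored after 24–72 h.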

[2] = tested on: Bacillus subtilis; experiment: Antibacterial activity against Bacillus subtilis ATTC 6633 at 10 mg/ml after 24 to 72 hrs by agar diffusion method; format: functional, organism-based; in short: as §1
[3] = tested on: Enterobacter cloacae subsp. dissolvens; experiment: Antibacterial activity against Enterobacter dissolvens ATCC 222 at 10 mg/ml after 24 to 72 hrs by agar diffusion method; format: functional, organism-based; in short: as §1
[4] = tested on: Micrococcus luteus; experiment: Antibacterial activity against Micrococcus luteus ATCC 381 at 10 mg/ml after 24 to 72 hrs by agar diffusion method; format: functional, organism-based; in short: as §1
[5] = tested on: NIH3T3; experiment: Cytotoxicity against mouse NIH/3T3 cells after 96 hrs by sulforhodamine-B colorimetric assay; format: cell-based; settings: NIH3T3, 96 h
In short: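 Exponentially growing mouse embryonic fibroblasts were seeded and treated 24 h later with serial dilutions for 96 h; DMSO or DMF stayed at or below 0.5%. Cells were fixed with 10% TCA at 4 °C, stained with 0.4% SRB for about 20 min, washed with 1% acetic acid, solubilised in Tris base, and read at 570 nm. Survival is relative to untreated controls. IC50 was obtained by linear interpolation across the 50% line; three independent experiments.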

[6] = tested on: Botrytis cinerea; experiment: Antifungal activity against Botrytis cinerea FSU 883 at 10 mg/ml after 24 to 72 hrs by agar diffusion method; format: functional, organism-based
In short: (§2)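 Fungal plates: malt extract/yeast extract (HA) medium with 1.5% agar, seeded at 45 °C with spores or yeast cells to 10^5 cfu/ml. Compounds in methanol at 10 mg/ml were loaded onto 6 mm paper discs and dried before placement. Inhibition zone diameter (mm) and complete or incomplete inhibition were recorded after 24–72 h.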

[7] = tested on: Rhizomucor miehei; experiment: Antifungal activity against Mucor miehei FSU 769 at 10 mg/ml after 24 to 72 hrs by agar diffusion method; format: functional, organism-based; in short: as §2
[8] = tested on: Eremothecium coryli; experiment: Antifungal activity against Nematospora coryli ATCC 10647 at 10 mg/ml after 24 to 72 hrs by agar diffusion method; format: functional, organism-based; in short: as §2
[9] = tested on: Penicillium chrysogenum; experiment: Antifungal activity against Penicillium notatum FSU 2721 at 10 mg/ml after 24 to 72 hrs by agar diffusion method; format: functional, organism-based; in short: as §2
[10] = tested on: Colletotrichum graminicola; experiment: Antifungal activity against Colletotrichum graminicola M2 at 10 mg/ml after 24 to 72 hrs by agar diffusion method; format: functional, organism-based; in short: as §2

| SMILES | Activity [1] | Activity [2] | Activity [3] | Activity [4] | IC50 [5] [µM] | Activity [6] | Activity [7] | Activity [8] | Activity [9] | Activity [10] |
| --- | --- | --- | --- | --- | --- | --- | --- | --- | --- | --- |
| COc1cc(/C=C/c2cccc(O)c2)cc(OC)c1 | Active | Active | inactive | Active | > 30 |  |  |  |  |  |
| COc1cc(/C=C/c2ccc(O)cc2)cc(OC)c1 [PTEROSTILBENE] | Active |  | inactive |  | 12.2 | inactive |  |  |  |  |
| COc1ccc(OC)c(/C=C/c2cccc(O)c2)c1 | Active | Active | inactive | Active | 25.8 |  |  |  |  |  |
| Oc1ccc(/C=C/c2cc(O)c(F)c(O)c2)cc1 | Active |  | inactive |  | > 30 | inactive |  |  |  |  |
| Oc1cccc(/C=C/c2cc(F)c(F)c(F)c2)c1 | Active | Active | inactive | Active | > 30 |  | Active |  |  |  |
| Oc1ccc(O)c(/C=C/c2ccc(O)c(O)c2)c1 |  |  | inactive |  | > 30 |  |  |  |  |  |
| Oc1ccc(/C=C/c2cc(O)ccc2O)cc1 | Active |  | inactive |  | 9.6 | inactive |  |  |  |  |
| Oc1cccc(/C=C/c2cc(O)ccc2O)c1 | Active | Active | inactive | Active | 10.5 |  |  |  |  |  |
| Oc1ccc(/C=C/c2cc(F)c(F)c(F)c2)cc1 | Active |  | inactive |  | 6.9 | inactive |  | Active |  |  |
| Oc1cccc(/C=C/c2cc(O)c(F)c(O)c2)c1 | Active | Active | inactive | Active | > 30 |  |  |  |  |  |
| Oc1cccc(/C=C/c2cc(O)cc(O)c2)c1 | Active | Active | inactive | Active | > 30 |  |  |  |  |  |
| COc1cc(/C=C/c2cccc(O)c2)cc(OC)c1F | Active | Active | inactive | Active | 11.8 |  |  |  |  |  |
| COc1ccc(/C=C/c2ccc(O)cc2)c(OC)c1 | Active |  | inactive |  | 8.2 | inactive |  |  |  |  |
| Oc1ccccc1/C=C/c1cc(F)c(F)c(F)c1 | Active | Active | inactive | Active | > 30 | Active | Active | Active | Active | Active |
| Oc1ccc(/C=C/c2cc(O)cc(O)c2)cc1 [RESVERATROL] | inactive |  | inactive | Active | > 30 | inactive |  |  |  |  |
| COc1cc(/C=C/c2ccc(O)cc2)cc(OC)c1F | Active |  | inactive |  | 11.5 | inactive |  |  |  |  |
| COc1ccc(/C=C/c2ccc(OC)c(O)c2)c(OC)c1 |  |  |  |  | 2.1 |  |  |  |  |  |
| COc1ccc(/C=C/c2cccc(O)c2)c(OC)c1 | Active | Active | inactive | Active | 19.6 |  |  |  |  |  |
| COc1ccc(OC)c(/C=C/c2ccc(O)cc2)c1 | Active |  | inactive |  | 7.4 | inactive |  |  |  |  |
| COc1ccc(/C=C/c2ccccc2O)c(OC)c1 | Active | Active | inactive | Active | > 30 |  |  |  |  |  |
| CN(C)[C@@H]1C(O)=C(C(N)=O)C(=O)[C@@]2(O)C(O)=C3C(=O)c4c(O)cccc4[C@@](C)(O)[C@H]3C[C@@H]12 | Active |  |  |  |  |  |  |  |  |  |
| COc1cc(F)c(/C=C/c2cc(O)ccc2O)cc1O | Active | Active | inactive | Active | 21.1 |  |  |  |  |  |
| Oc1ccc(O)c(/C=C/c2ccccc2O)c1 | Active | Active | inactive | Active | 12.4 |  |  |  |  |  |
| COc1cc(/C=C/c2ccccc2O)cc(OC)c1F | Active | Active | inactive | Active | 14.8 |  |  |  |  |  |
| COc1cc(/C=C/c2ccc(OC)c(O)c2)cc(OC)c1 |  |  |  |  | 0.2 |  |  |  |  |  |
| COc1ccc(/C=C/c2cc(O)ccc2O)cc1O |  |  | inactive |  | > 30 |  |  |  |  |  |

From ChEMBL document CHEMBL1817619, “Synthesis and antimicrobial activity of (E) stilbene derivatives” (Bioorg Med Chem, 2011)
